Measurements from ChEMBL document CHEMBL3804761, “Synthesis of a stable and orally bioavailable englerin analogue” (Bioorg Med Chem Lett, 2016).

Experiments:
Assay type in all cases: functional
[1] = Growth inhibition of human SF268 cells assessed as cell growth at 10 uM incubated for 48 hrs by sulforhodamine B assay relative to control; conditions: SF-268, 48 h, read-out: Activity
Outline: (§1)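 Run in the standard NCI 60-cell-line screen. Cells were exposed to drug for two days, and the read-out was sulforhodamine B staining. Compound was tested at a single final concentration of 10 µM in every line, and results are reported as growth percent.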

U-251 = assay: Growth inhibition of human U251 cells assessed as cell growth at 10 uM incubated for 48 hrs by sulforhodamine B assay relative to control; conditions: U-251, 48 h, read-out: Activity
Outline: (§2)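 NCI 60-cell line standard protocol, one-dose screen: single final concentration 10 µM, 2-day drug exposure, sulforhodamine B (SRB) endpoint; read-out is growth percent relative to untreated control.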

MDA-MB-435 = assay: Growth inhibition of human MDA-MB-435 cells assessed as cell growth at 10 uM incubated for 48 hrs by sulforhodamine B assay relative to control; conditions: MDA-MB-435, 48 h, read-out: Activity; outline: as §1
[2] = Growth inhibition of human UACC62 cells assessed as cell growth at 10 uM incubated for 48 hrs by sulforhodamine B assay relative to control; conditions: UACC-62, 48 h, read-out: Activity; outline: as §2
[3] = Growth inhibition of human DU145 cells assessed as cell growth at 10 uM incubated for 48 hrs by sulforhodamine B assay relative to control; conditions: DU-145, 48 h, read-out: Activity; outline: as §1
MDA-MB-231 = assay: Growth inhibition of human MDA-MB-231 cells assessed as cell growth at 10 uM incubated for 48 hrs by sulforhodamine B assay relative to control; conditions: MDA-MB-231, 48 h, read-out: Activity; outline: as §1
T47D = assay: Growth inhibition of human T47D cells assessed as cell growth at 10 uM incubated for 48 hrs by sulforhodamine B assay relative to control; conditions: read-out: Activity; outline: as §2
[4] = Growth inhibition of human RXF393 cells assessed as cell growth at 10 uM incubated for 48 hrs by sulforhodamine B assay relative to control; conditions: RXF 393, 48 h, read-out: Activity; outline: as §1
SR [5] = assay: Growth inhibition of human SR cells incubated for 48 hrs by sulforhodamine B assay
Outline: (§3)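 Tested in the standard NCI 60-cell-line protocol with two-day drug exposure and a sulforhodamine B endpoint. Compounds were first screened at a single final concentration of 10 µM, reported as growth percent. They were then run as five 10-fold dilutions starting from a high concentration of 100 µM to give dose-response curves.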

NCI-H23 = assay: Growth inhibition of human NCI-H23 cells incubated for 48 hrs by sulforhodamine B assay; conditions: NCI-H23, 48 h
Outline: (§4)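 NCI 60-cell-line panel, standard protocol. Cells exposed to compound for two days, growth read by sulforhodamine B staining. Tested at five 10-fold dilutions, top concentration 100 µM, to give dose-response curves.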

[6] = Growth inhibition of human HCC2998 cells incubated for 48 hrs by sulforhodamine B assay; conditions: HCC 2998, 48 h; outline: as §4
[7] = Growth inhibition of human HCT116 cells incubated for 48 hrs by sulforhodamine B assay; conditions: HCT-116, 48 h; outline: as §4
HT-29 = assay: Growth inhibition of human HT-29 cells incubated for 48 hrs by sulforhodamine B assay; conditions: HT-29, 48 h; outline: as §4
Malme-3M = assay: Growth inhibition of human MALME-3M cells incubated for 48 hrs by sulforhodamine B assay; outline: as §4
SK-MEL-28 = assay: Growth inhibition of human SK-MEL-28 cells incubated for 48 hrs by sulforhodamine B assay; conditions: SK-MEL-28, 48 h; outline: as §4
[8] = Growth inhibition of human UACC257 cells incubated for 48 hrs by sulforhodamine B assay; conditions: UACC-257, 48 h; outline: as §3
[9] = Growth inhibition of human IGROV1 cells incubated for 48 hrs by sulforhodamine B assay; conditions: IGROV-1, 48 h; outline: as §4
NCI/ADR-RES = assay: Growth inhibition of human NCI/ADR-RES cells incubated for 48 hrs by sulforhodamine B assay; outline: as §4
[10] = Growth inhibition of human SKOV3 cells incubated for 48 hrs by sulforhodamine B assay; conditions: SK-OV-3, 48 h; outline: as §3
A498 = assay: Growth inhibition of human A498 cells incubated for 48 hrs by sulforhodamine B assay; conditions: A498, 48 h
[11] = Growth inhibition of human Caki1 cells incubated for 48 hrs by sulforhodamine B assay; conditions: CAKI-1, 48 h; outline: as §4
[12] = Growth inhibition of human BT549 cells incubated for 48 hrs by sulforhodamine B assay; conditions: BT-549, 48 h; outline: as §4
MDA-MB-468 = assay: Growth inhibition of human MDA-MB-468 cells incubated for 48 hrs by sulforhodamine B assay; conditions: MDA-MB-468, 48 h; outline: as §4
K562 = assay: Growth inhibition of human K562 cells incubated for 48 hrs by sulforhodamine B assay; conditions: K562, 48 h; outline: as §4
[13] = Growth inhibition of human MOLT4 cells assessed as cell growth at 10 uM incubated for 48 hrs by sulforhodamine B assay relative to control; conditions: MOLT-4, 48 h, read-out: Activity; outline: as §1
SR [14] = assay: Growth inhibition of human SR cells assessed as cell growth at 10 uM incubated for 48 hrs by sulforhodamine B assay relative to control; conditions: read-out: Activity; outline: as §1
NCI-H226 = assay: Growth inhibition of human NCI-H226 cells assessed as cell growth at 10 uM incubated for 48 hrs by sulforhodamine B assay relative to control; conditions: NCI-H226, 48 h, read-out: Activity; outline: as §1
[15] = read-out: pLC50 (the source's name) (converted)

Which growth at 10 µM [1] does the source give for `CC(C)[C@@]12C[C@@H](NC(=O)CO)[C@@](C)(O1)[C@@H]1CC[C@@H](C)[C@H]1[C@@H]2OC(=O)/C=C/C1CCCCC1` here?
The growth at 10 µM was 106%.

And the growth at 10 µM (U-251)?
The growth at 10 µM was 98.1%.

What about the growth at 10 µM (MDA-MB-435) of the same compound?
Its growth at 10 µM is 102%.

And the growth at 10 µM [2]?
The growth at 10 µM was 101%.

What about the growth at 10 µM [3] of the same compound?
Its growth at 10 µM is 116%.

And the growth at 10 µM (MDA-MB-231)?
The growth at 10 µM was 107%.

And the growth at 10 µM (T47D)?
Its growth at 10 µM is 102%.

What about the growth at 10 µM [4] of the same compound?
The growth at 10 µM was 95.4%.

What about the GI50 (SR [5]) of the same compound?
Its GI50 is greater than 44.7 µM.

And the LC50 (SR [5])?
Its LC50 is greater than 44.7 µM.

And the TGI (SR [5]; read-out: pTGI (converted))?
The TGI was greater than 44.7 µM.

What about the GI50 (NCI-H23) of the same compound?
The GI50 was greater than 44.7 µM.

What about the LC50 (NCI-H23) of the same compound?
The LC50 was greater than 44.7 µM.

What about the TGI (NCI-H23; read-out: pTGI (converted)) of the same compound?
The TGI was greater than 44.7 µM.

And the GI50 [6]?
The GI50 was greater than 44.7 µM.

And the LC50 [6]?
Its LC50 is greater than 44.7 µM.

And the TGI ([6]; read-out: pTGI (converted))?
Its TGI is greater than 44.7 µM.

And the GI50 [7]?
Its GI50 is greater than 44.7 µM.

And the LC50 [7]?
The LC50 was greater than 44.7 µM.

What about the TGI ([7]; read-out: pTGI (converted)) of the same compound?
The TGI was greater than 44.7 µM.

And the GI50 (HT-29)?
The GI50 was greater than 44.7 µM.

What about the LC50 (HT-29) of the same compound?
Its LC50 is greater than 44.7 µM.

What about the TGI (HT-29; read-out: pTGI (converted)) of the same compound?
The TGI was greater than 44.7 µM.

And the GI50 (Malme-3M)?
Its GI50 is greater than 44.7 µM.

What about the LC50 (Malme-3M) of the same compound?
Its LC50 is greater than 44.7 µM.

And the TGI (Malme-3M; read-out: pTGI (converted))?
Its TGI is greater than 44.7 µM.

What about the GI50 (SK-MEL-28) of the same compound?
Its GI50 is greater than 44.7 µM.

And the LC50 (SK-MEL-28)?
The LC50 was greater than 44.7 µM.

What about the TGI (SK-MEL-28; read-out: pTGI (converted)) of the same compound?
Its TGI is greater than 44.7 µM.

What about the GI50 [8] of the same compound?
Its GI50 is greater than 44.7 µM.

And the CC50 [8, 15]?
Its CC50 is greater than 44.7 µM.

And the TGI ([8]; read-out: pTGI (converted))?
The TGI was greater than 44.7 µM.

What about the GI50 [9] of the same compound?
The GI50 was greater than 44.7 µM.

What about the CC50 [9, 15] of the same compound?
The CC50 was greater than 44.7 µM.

What about the TGI ([9]; read-out: pTGI (converted)) of the same compound?
The TGI was greater than 44.7 µM.

What about the GI50 (NCI/ADR-RES) of the same compound?
The GI50 was 40.7 µM.

And the LC50 (NCI/ADR-RES)?
The LC50 was greater than 44.7 µM.

What about the TGI (NCI/ADR-RES; read-out: pTGI (converted)) of the same compound?
Its TGI is greater than 44.7 µM.

And the GI50 [10]?
Its GI50 is greater than 44.7 µM.

What about the LC50 [10] of the same compound?
Its LC50 is greater than 44.7 µM.

What about the TGI ([10]; read-out: pTGI (converted)) of the same compound?
Its TGI is greater than 44.7 µM.

And the LC50 (A498)?
Its LC50 is greater than 44.7 µM.

And the GI50 (A498; read-out: GI50)?
The GI50 was 5.62 µM.

And the GI50 (A498; read-out: pGI50 (converted))?
The GI50 was 5.62 µM.

What about the TGI (A498; read-out: pTGI (converted)) of the same compound?
The TGI was 21.4 µM.

And the GI50 [11]?
The GI50 was greater than 44.7 µM.

What about the LC50 [11] of the same compound?
Its LC50 is greater than 44.7 µM.

And the TGI ([11]; read-out: pTGI (converted))?
The TGI was greater than 44.7 µM.

What about the GI50 [12] of the same compound?
The GI50 was greater than 44.7 µM.

And the CC50 [12, 15]?
Its CC50 is greater than 44.7 µM.

What about the TGI ([12]; read-out: pTGI (converted)) of the same compound?
Its TGI is greater than 44.7 µM.

And the GI50 (MDA-MB-468)?
Its GI50 is greater than 44.7 µM.

What about the CC50 (MDA-MB-468; [15]) of the same compound?
The CC50 was greater than 44.7 µM.

What about the TGI (MDA-MB-468; read-out: pTGI (converted)) of the same compound?
The TGI was greater than 44.7 µM.

And the GI50 (K562)?
The GI50 was greater than 44.7 µM.

And the CC50 (K562; [15])?
The CC50 was greater than 44.7 µM.

And the TGI (K562; read-out: pTGI (converted))?
Its TGI is greater than 44.7 µM.

And the growth at 10 µM [13]?
Its growth at 10 µM is 98%.

What about the growth at 10 µM (SR [14]) of the same compound?
Its growth at 10 µM is 93.2%.

And the growth at 10 µM (NCI-H226)?
The growth at 10 µM was 96.2%.
